# Experimental data as given in PMC11656380 (ACS Omega, 2024).
# Entries after “also recorded” stand apart in the source; their conditions may differ.
# What was measured:
# HPB-ALL cells = assay: Proliferation, total cell count over 3 days; format: cell-based, human; conditions: 15 μM DAPT, 100 μM Tat-Ram13 or 100 μM Tat-mRam13
# CCRF-CEM cells [1] = assay: Time course of cell death, trypan blue exclusion assay; format: cell-based, human; conditions: up to 24 h
# Summary of the method: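 CCRF-CEM cells in complete RPMI-1640 (10% fetal calf serum, 5% CO2) were exposed to test peptide, control peptide or etoposide at the indicated concentrations, sampled over up to 24 h, and scored for viable cells by trypan blue exclusion.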
# CCRF-CEM cells [2] = assay: Cell morphology, phase-contrast and DNA; format: cell-based, human; conditions: 100 μM Tat-Ram13 or 30 μM etoposide, 24 h
# Summary of the method: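 Cells were seeded at 5×10^5 per well in glass-bottom dishes and incubated with or without test compound. They were then stained with Hoechst 33342 for 10 min and imaged by fluorescence or confocal microscopy.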
# [3] = test system: caspase-3 in CCRF-CEM cells; assay: Western blot of caspase-3 cleavage; format: cell-based, human; conditions: 100 μM Tat-Ram13 or 30 μM etoposide
# Summary of the method: (§1)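 CCRF-CEM cells (1×10^6) were treated with 100 μM test peptide, or with etoposide, for the indicated time. Cells were washed in ice-cold PBS and lysed in RIPA buffer with protease inhibitors. Lysate (25 μg) was run on SDS-PAGE and blotted to PVDF, then blocked in 5% skim milk/PBS-0.1% Tween 20 for 30 min. Primary antibodies (1:1000; β-actin 1:10,000) were applied overnight at 4 °C, then HRP secondary for 1 h at 4 °C, with chemiluminescent detection.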
# PARP-1 in CCRF-CEM cells = assay: Western blot of PARP-1 cleavage; format: cell-based, human; conditions: 100 μM Tat-Ram13 or 30 μM etoposide
# Summary of the method: as §1
# CCRF-CEM cells [4] = assay: HMGB1 release, Western blot; format: cell-based, human; conditions: Western blot of supernatant and pellet, etoposide 24 h
# CCRF-CEM cells [5] = assay: WST-8 cell viability assay; format: cell-based, human; conditions: CCRF-CEM (Figure 7B)
# Summary of the method: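 Cells at 5×10^4 cells/100 μL in complete medium (RPMI-1640, 10% fetal calf serum, 10 U/mL penicillin G, 10 μg/mL streptomycin) were exposed to various concentrations of test peptide in a 5% CO2 incubator for 24 h. WST-8 was added, and absorbance at 450 nm was read 1–2 h later. Viability was relative to an HBSS-added control (100%). Data are means ± SD.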
# [6] = test system: interactions between NICD and CSL; conditions: human cell lysates; cited from earlier work
compound,measurement,setting,value
C[C@H](NC(=O)Cc1cc(F)cc(F)c1)C(=O)N[C@H](C(=O)OC(C)(C)C)c1ccccc1 [DAPT],cell proliferation (total cell count),HPB-ALL cells,significant reduction in proliferation
COc1cc([C@@H]2c3cc4c(cc3[C@@H](O[C@@H]3O[C@@H]5CO[C@@H](C)O[C@H]5[C@H](O)[C@H]3O)[C@H]3COC(=O)[C@H]23)OCO4)cc(OC)c1O [etoposide],time course of cell death,CCRF-CEM cells [1],occurred more slowly
same,cell morphology,CCRF-CEM cells [2],membrane blebbing and DNA fragmentation
same,caspase-3 cleavage,[3],did produce the cleaved fragment
same,cleavage of PARP-1 fragments (89 kDa),PARP-1 in CCRF-CEM cells,as etoposide did
same,HMGB1 release into the culture supernatant,CCRF-CEM cells [4],released very little HMGB1
RRQHGQLWFPEGF [Ram13],"cytotoxicity, role of the cell-penetrating part",CCRF-CEM cells [5],inactive; also recorded: lost its cytotoxicity
same,disruption of NICD-CSL interaction,[6],effectively disrupted interactions between NICD and CSL
